Test results taken from ChEMBL document CHEMBL4373711, “Development of 3,5-Dinitrophenyl-Containing 1,2,4-Triazoles and Their Trifluoromethyl Analogues as Highly Efficient Antitubercular Agents Inhibiting Decaprenylphosphoryl-β-d-ribofuranose 2'-Oxidase” (J Med Chem, 2019).

Columns and labels:
[1] = Selectivity index, ratio of IC50 for human A431 cells to MIC>99 for antimycobacterial activity against Mycobacterium kansasii CNCTC My 235/80 after 14 days; type: toxicity; conditions: read-out: Selectivity Index
[2] = Selectivity index, ratio of IC50 for human HepG2 cells to MIC>99 for antimycobacterial activity against Mycobacterium tuberculosis H37Rv CNCTC My 331/88 after 14 days; type: toxicity; conditions: read-out: Selectivity Index
Outline: (§1)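 SI from HepG2 IC50 and M. tuberculosis MIC. HepG2 cells: DMEM + 10% FBS + 1 mM pyruvate, 10,000/well, 48 h treatment, 0.1% DMSO and 10% SDS controls, MTS absorbance at 490 nm.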

[3] = Selectivity index, ratio of IC50 for human HepG2 cells to MIC>99 for antimycobacterial activity against Mycobacterium kansasii 6509/96 after 7 days; type: toxicity; conditions: read-out: Selectivity Index
[4] = Selectivity index, ratio of IC50 for human HepG2 cells to MIC>99 for antimycobacterial activity against Mycobacterium kansasii 6509/96 after 21 days; type: toxicity; conditions: read-out: Selectivity Index
[5] = Selectivity index, ratio of IC50 for human HepG2 cells to MIC>99 for antimycobacterial activity against Mycobacterium avium CNCTC My 330/88 after 14 days; type: toxicity; conditions: read-out: Selectivity Index
[6] = Selectivity index, ratio of IC50 for human HepG2 cells to MIC>99 for antimycobacterial activity against Mycobacterium kansasii CNCTC My 235/80 after 14 days; type: toxicity; conditions: read-out: Selectivity Index
[7] = Selectivity index, ratio of IC50 for human A431 cells to MIC>99 for antimycobacterial activity against Mycobacterium avium CNCTC My 330/88 after 14 days; type: toxicity; conditions: read-out: Selectivity Index
[8] = Selectivity index, ratio of IC50 for human HepG2 cells to MIC>99 for antimycobacterial activity against Mycobacterium kansasii 6509/96 after 14 days; type: toxicity; conditions: read-out: Selectivity Index
[9] = Selectivity index, ratio of IC50 for human HepG2 cells to MIC>99 for antimycobacterial activity against XDR Mycobacterium tuberculosis Praha 131 after 21 days; type: toxicity; conditions: read-out: Selectivity Index; outline: as §1
[10] = Selectivity index, ratio of IC50 for human A431 cells to MIC>99 for antimycobacterial activity against Mycobacterium kansasii CNCTC My 235/80 after 21 days; type: toxicity; conditions: read-out: Selectivity Index
[11] = Selectivity index, ratio of IC50 for human A431 cells to MIC>99 for antimycobacterial activity against XDR Mycobacterium tuberculosis Praha 131 after 14 days; type: toxicity; conditions: read-out: Selectivity Index
[12] = Selectivity index, ratio of IC50 for human HepG2 cells to MIC>99 for antimycobacterial activity against Mycobacterium kansasii CNCTC My 235/80 after 21 days; type: toxicity; conditions: read-out: Selectivity Index
[13] = Selectivity index, ratio of IC50 for human HepG2 cells to MIC>99 for antimycobacterial activity against Mycobacterium avium CNCTC My 330/88 after 21 days; type: toxicity; conditions: read-out: Selectivity Index
[14] = Selectivity index, ratio of IC50 for human HepG2 cells to MIC>99 for antimycobacterial activity against XDR Mycobacterium tuberculosis Praha 131 after 14 days; type: toxicity; conditions: read-out: Selectivity Index; outline: as §1
[15] = Selectivity index, ratio of IC50 for human A431 cells to MIC>99 for antimycobacterial activity against Mycobacterium kansasii CNCTC My 235/80 after 7 days; type: toxicity; conditions: read-out: Selectivity Index
[16] = Selectivity index, ratio of IC50 for human A431 cells to MIC>99 for antimycobacterial activity against XDR Mycobacterium tuberculosis Praha 131 after 21 days; type: toxicity; conditions: read-out: Selectivity Index
[17] = Selectivity index, ratio of IC50 for human A431 cells to MIC>99 for antimycobacterial activity against Mycobacterium avium CNCTC My 330/88 after 21 days; type: toxicity; conditions: read-out: Selectivity Index
[18] = Selectivity index, ratio of IC50 for human HepG2 cells to MIC>99 for antimycobacterial activity against Mycobacterium tuberculosis H37Rv CNCTC My 331/88 after 21 days; type: toxicity; conditions: read-out: Selectivity Index; outline: as §1
[19] = Selectivity index, ratio of IC50 for human HepG2 cells to MIC>99 for antimycobacterial activity against Mycobacterium kansasii CNCTC My 235/80 after 7 days; type: toxicity; conditions: read-out: Selectivity Index
[20] = Genotoxicity in Salmonella typhimurium TA98 at 30 uM in presence of rat liver S9 fraction by Ames test; type: toxicity, subcellular; conditions: salmonella enterica subsp. enterica serovar typhimurium, s9, 30 µM
Outline: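 Microplate fluctuation Ames reverse-mutation test following kit instructions; TA98 detects frameshift and TA100 base-exchange mutations. Compound at 30 µM final with Aroclor-1254-induced rat liver S9 plus cofactors.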

Row | SMILES | selectivity ratio at 336 h [1] | selectivity ratio at 336 h [2] | selectivity ratio at 168 h [3] | selectivity ratio at 504 h [4] | selectivity ratio at 336 h [5] | selectivity ratio at 336 h [6] | selectivity ratio at 336 h [7] | selectivity ratio at 336 h [8] | selectivity ratio at 504 h [9] | selectivity ratio at 504 h [10] | selectivity ratio at 336 h [11] | selectivity ratio at 504 h [12] | selectivity ratio at 504 h [13] | selectivity ratio at 336 h [14] | selectivity ratio at 168 h [15] | selectivity ratio at 504 h [16] | selectivity ratio at 504 h [17] | selectivity ratio at 504 h [18] | selectivity ratio at 168 h [19] | Activity [20]
1 | O=[N+]([O-])c1cc(-c2nnc(SCc3ccccc3)n2Cc2ccccc2)cc(C(F)(F)F)c1 | > 100 | > 100 | > 100 | > 100 | > 100 | > 100 | > 100 | > 100 | > 100 | > 100 | > 100 | > 100 | > 100 | > 100 | > 100 | > 100 | > 100 | > 100 | > 100 | –
2 | O=[N+]([O-])c1cc(-c2nnc(SCc3ccccc3)n2Cc2ccccc2)cc([N+](=O)[O-])c1 | – | – | – | – | – | – | – | – | – | – | – | – | – | – | – | – | – | – | – | Non-Toxic
